Measured values gathered from unrelated publications.
Compare with care: the assays were run in different laboratories.
Cell line: NCI-H460
Observed: cell growth or viability

The IC50 of `CC[C@@]1(O)C(=O)OCc2c1cc1n(c2=O)Cc2cc3ccccc3nc2-1` is reported as under 0.01 µM (72 h).
`OCC(CCc1ccc(O)cc1)c1ccc(O)cc1` (centres unmarked) has an IC50 of 55 µg/mL (MTT; 24 h).
With `CC(=O)c1ccc(/N=N/c2cc(/C=C/C(=O)O)ccc2O)cc1` the IC50 was over 50 µM (MTT).
For `COc1ccc(C/C=C/c2cc(OC)cc(OC)c2)cc1`, the IC50 was 77.3 µg/mL (MTT; 24 h).
With `O=C(O)c1cc(O)c(O)c(O)c1` the IC50 was 14.9 µM (MTT).
The IC50 of `OCc1ccc2c(c1C#Cc1ccc(O)cc1)C(c1ccc(O)cc1)(c1ccc(O)cc1)c1cc(O)ccc1-2` is reported as over 50 µM (MTT; 48 h).
`O=C(O)/C=C/c1ccc(O)c(O)c1` has an IC50 of 3.9 µM (MTT).
For `COc1cc(/C=C/Cc2ccc(O)c(OC)c2)cc(OC)c1`, the IC50 was 16.1 µg/mL (MTT; 24 h).
For `CC(=O)c1cccc(N=Nc2c(C(=O)O)cc(O)c(O)c2O)c1`, the IC50 was 9.5 µM (MTT).
With `C=CC(=O)Nc1cc(Nc2nc(N3CCc4sccc4C3)c3cccnc3n2)c(OC)cc1N(C)CCN(C)C` the IC50 was 5.68 µM (MTT).
For `Cc1ccc(-c2ccc(CCCN(O)C(=O)CP(=O)(O)O)cc2)cc1`, the IC50 was 229 µM (MTT; 96 h).
For `COc1cc(CNC(=O)CCCC/C=C/C(C)C)ccc1O`, the IC50 was 30.7 µM (SRB).
`O=c1[nH]cc(F)c(=O)[nH]1` gave an IC50 of 43.1 µM (MTT; 48 h).
With `O=c1[nH]cc(F)c(=O)[nH]1` the IC50 was 3 µM (MTT; 72 h).
`CCC(=O)Nc1cc(Nc2nc(N3CCc4sccc4C3)c3cccnc3n2)c(OC)cc1N(C)C` has an IC50 of 4.95 µM (MTT).
`O=C/C(=C/Cc1ccc(O)cc1)c1ccc(O)cc1` gave an IC50 of 26.9 µg/mL (MTT; 24 h).
For `CC(C)C[C@H](NC(=O)[C@H](Cc1ccccc1)NC(=O)c1cnccn1)B(O)O`, the IC50 was 0.03 µM (ATP luminescence).
For `CCC(=O)Nc1cc(Nc2nc(N3CCOCC3)c3sccc3n2)c(OC)cc1N(C)CCN(C)C`, the IC50 was over 50 µM (MTT).
With `O=C1NCCc2[nH]c(-c3ccncc3)cc21` the IC50 was 10 µM.
For `CCC(=O)Nc1cc(Nc2nc(N3CCc4sccc4C3)c3cccnc3n2)c(OC)cc1N1CCN(CC)CC1`, the IC50 was 1.16 µM (MTT).
`C(/Cc1ccc(OCc2ccccc2)cc1)=C(\COCc1ccccc1)c1ccc(OCc2ccccc2)cc1` has an IC50 of 48.3 µg/mL (MTT; 24 h).
`C=C(Cl)C(=O)Nc1cc(Nc2nc(Nc3cnn(C)c3)c3sccc3n2)c(OC)cc1N(C)CCN(C)C` gave an IC50 of 3.22 µM (MTT).
`COc1cc(/C=C/Cc2ccc(O)c(OC)c2)ccc1O` has an IC50 of 17.5 µg/mL (MTT; 24 h).
`CCC(=O)Nc1cc(Nc2nc(N3CCc4sccc4C3)c3cccnc3n2)c(OC)cc1N1CCSCC1` has an IC50 of 14.3 µM (MTT).
For `COc1ccc(C/C=C(/CO)c2ccc(OC)cc2)cc1`, the IC50 was 30.9 µg/mL (MTT; 24 h).
`CCC(=O)Nc1cc(Nc2nc(N3CCc4sccc4C3)c3cccnc3n2)c(OC)cc1N1CCN(C(C)=O)CC1` gave an IC50 of over 50 µM (MTT).
For `COc1ccc(-c2cc(=O)c3c(O)c(OC)c(OC)cc3o2)cc1O`, the IC50 was 37.5 µM (48 h).
With `COc1cccc2c1C(=O)c1c(O)c3c(c(O)c1C2=O)C[C@@](O)(C(=O)CO)C[C@@H]3O[C@H]1C[C@H](N)[C@H](O)[C@H](C)O1` the IC50 was 4.29 µM (SRB).
With `C=CC(=O)Nc1cc(Nc2nc(Nc3cnn(C)c3)c3sccc3n2)c(OC)cc1N(C)CCN(C)C` the IC50 was over 50 µM (MTT).
